Measured values from ChEMBL document CHEMBL1926577, “Novel 1,3,4-heterodiazole analogues: synthesis and in-vitro antitumor activity” (2012).

How the values were obtained:
Assay type in all cases: functional
[1] = system: MDA-MB-468; experiment: Growth inhibition of human MDA-MB-468 cells at 10 uM after 48 hrs by coulter counter method; settings: MDA-MB-468, 48 h, read-out: GI
How it was run: (§1)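 NCI 60-cell-line panel, single dose. Compound dissolved first in DMSO, then diluted in phosphate-buffered saline so that every final dilution held under 1% DMSO. Duplicate wells received cells at 6 × 10⁴ cells/ml. Controls held PBS/DMSO at the same dilution. Plates were incubated 48 h at 37 °C under 5% CO₂. Cells were then diluted 10-fold in saline and counted on a Coulter counter, with counts corrected for the dilution. Results are given as percent growth inhibition.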

[2] = system: HCT-15; experiment: Growth inhibition of human HCT15 cells at 10 uM after 48 hrs by coulter counter method; settings: HCT-15, 48 h, read-out: GI; how it was run: as §1
[3] = system: SK-MEL-28; experiment: Growth inhibition of human SK-MEL-28 cells at 10 uM after 48 hrs by coulter counter method; settings: SK-MEL-28, 48 h, read-out: GI; how it was run: as §1
[4] = system: HL-60(TB); experiment: Growth inhibition of human HL-60(TB) cells at 10 uM after 48 hrs by coulter counter method; settings: HL-60, 48 h, read-out: GI
How it was run: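 Single-dose screen on the NCI 60-line panel (leukemia subpanel). Compound is dissolved in DMSO and diluted in PBS, with final DMSO below 1%. Duplicate wells hold 6 × 10⁴ cells/ml at 37 °C, 5% CO₂, for 48 h. Cells are counted by Coulter counter after 10-fold saline dilution. Read-out is percent growth versus PBS/DMSO controls, expressed as % growth inhibition.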

[5] = system: Malme-3M; experiment: Growth inhibition of human MALME-3M cells at 10 uM after 48 hrs by coulter counter method; settings: read-out: GI; how it was run: as §1
[6] = system: SK-MEL-5; experiment: Growth inhibition of human SK-MEL-5 cells at 10 uM after 48 hrs by coulter counter method; settings: SK-MEL-5, 48 h, read-out: GI; how it was run: as §1
[7] = system: SN12C; experiment: Growth inhibition of human SN12C cells at 10 uM after 48 hrs by coulter counter method; settings: read-out: GI; how it was run: as §1
[8] = system: M14; experiment: Growth inhibition of human M14 cells at 10 uM after 48 hrs by coulter counter method; settings: M14, 48 h, read-out: GI; how it was run: as §1
[9] = system: SNB-19; experiment: Growth inhibition of human SNB19 cells at 10 uM after 48 hrs by coulter counter method; settings: SNB-19, 48 h, read-out: GI; how it was run: as §1
[10] = system: RPMI-8226; experiment: Growth inhibition of human RPMI8226 cells at 10 uM after 48 hrs by coulter counter method; settings: RPMI-8226, 48 h, read-out: GI; how it was run: as §1
[11] = system: CCRF-CEM; experiment: Growth inhibition of human CCRF-CEM cells at 10 uM after 48 hrs by coulter counter method; settings: read-out: GI; how it was run: as §1
[12] = system: SF-268; experiment: Growth inhibition of human SF268 cells at 10 uM after 48 hrs by coulter counter method; settings: SF-268, 48 h, read-out: GI; how it was run: as §1
[13] = system: SNB-75; experiment: Growth inhibition of human SNB75 cells at 10 uM after 48 hrs by coulter counter method; settings: SNB-75, 48 h, read-out: GI; how it was run: as §1
[14] = system: A498; experiment: Growth inhibition of human A498 cells at 10 uM after 48 hrs by coulter counter method; settings: A498, 48 h, read-out: GI; how it was run: as §1
[15] = system: HCT-116; experiment: Growth inhibition of human HCT116 cells at 10 uM after 48 hrs by coulter counter method; settings: HCT-116, 48 h, read-out: GI; how it was run: as §1
[16] = system: UO-31; experiment: Growth inhibition of human UO31 cells at 10 uM after 48 hrs by coulter counter method; settings: UO-31, 48 h, read-out: GI; how it was run: as §1
[17] = system: MCF7; experiment: Growth inhibition of human MCF7 cells at 10 uM after 48 hrs by coulter counter method; settings: MCF7, 48 h, read-out: GI; how it was run: as §1
[18] = system: HT-29; experiment: Growth inhibition of human HT-29 cells at 10 uM after 48 hrs by coulter counter method; settings: HT-29, 48 h, read-out: GI; how it was run: as §1
[19] = system: SF-295; experiment: Growth inhibition of human SF295 cells at 10 uM after 48 hrs by coulter counter method; settings: SF-295, 48 h, read-out: GI; how it was run: as §1
[20] = system: T47D; experiment: Growth inhibition of human T47D cells at 10 uM after 48 hrs by coulter counter method; settings: read-out: GI; how it was run: as §1
[21] = system: UACC-62; experiment: Growth inhibition of human UACC62 cells at 10 uM after 48 hrs by coulter counter method; settings: UACC-62, 48 h, read-out: GI; how it was run: as §1
[22] = system: NCI/ADR-RES; experiment: Growth inhibition of human NCI/ADR-RES cells at 10 uM after 48 hrs by coulter counter method; settings: read-out: GI; how it was run: as §1
[23] = system: MOLT-4; experiment: Growth inhibition of human MOLT4 cells at 10 uM after 48 hrs by coulter counter method; settings: MOLT-4, 48 h, read-out: GI; how it was run: as §1
[24] = system: 786-0; experiment: Growth inhibition of human 786-0 cells at 10 uM after 48 hrs by coulter counter method; settings: 786-0, 48 h, read-out: GI; how it was run: as §1
[25] = system: A549; experiment: Growth inhibition of human A549 cells at 10 uM after 48 hrs by coulter counter method; settings: A549, 48 h, read-out: GI; how it was run: as §1
[26] = system: NCI-H322M; experiment: Growth inhibition of human NCI-H322M cells at 10 uM after 48 hrs by coulter counter method; settings: read-out: GI; how it was run: as §1
[27] = system: TK-10; experiment: Growth inhibition of human TK10 cells at 10 uM after 48 hrs by coulter counter method; settings: TK-10, 48 h, read-out: GI; how it was run: as §1
[28] = system: NCI-H522; experiment: Growth inhibition of human NCI-H522 cells at 10 uM after 48 hrs by coulter counter method; settings: NCI-H522, 48 h, read-out: GI; how it was run: as §1
[29] = system: NCI-H226; experiment: Growth inhibition of human NCI-H226 cells at 10 uM after 48 hrs by coulter counter method; settings: NCI-H226, 48 h, read-out: GI; how it was run: as §1
[30] = system: EKVX; experiment: Growth inhibition of human EKVX cells at 10 uM after 48 hrs by coulter counter method; settings: read-out: GI; how it was run: as §1
[31] = system: UACC-257; experiment: Growth inhibition of human UACC257 cells at 10 uM after 48 hrs by coulter counter method; settings: UACC-257, 48 h, read-out: GI; how it was run: as §1
[32] = system: SR; experiment: Growth inhibition of human SR cells at 10 uM after 48 hrs by coulter counter method; settings: read-out: GI; how it was run: as §1
[33] = system: ACHN; experiment: Growth inhibition of human ACHN cells at 10 uM after 48 hrs by coulter counter method; settings: read-out: GI; how it was run: as §1
[34] = system: SK-MEL-2; experiment: Growth inhibition of human SK-MEL-2 cells at 10 uM after 48 hrs by coulter counter method; settings: SK-MEL-2, 48 h, read-out: GI; how it was run: as §1
[35] = system: MDA-MB-435; experiment: Growth inhibition of human MDA-MB-435 cells at 10 uM after 48 hrs by coulter counter method; settings: MDA-MB-435, 48 h, read-out: GI; how it was run: as §1
[36] = system: KM12; experiment: Growth inhibition of human KM12 cells at 10 uM after 48 hrs by coulter counter method; settings: KM12, 48 h, read-out: GI; how it was run: as §1
[37] = system: OVCAR-8; experiment: Growth inhibition of human OVCAR8 cells at 10 uM after 48 hrs by coulter counter method; settings: OVCAR-8, 48 h, read-out: GI; how it was run: as §1
[38] = system: CAKI-1; experiment: Growth inhibition of human Caki1 cells at 10 uM after 48 hrs by coulter counter method; settings: CAKI-1, 48 h, read-out: GI; how it was run: as §1
[39] = system: BT-549; experiment: Growth inhibition of human BT549 cells at 10 uM after 48 hrs by coulter counter method; settings: BT-549, 48 h, read-out: GI; how it was run: as §1
[40] = system: NCI-H23; experiment: Growth inhibition of human NCI-H23 cells at 10 uM after 48 hrs by coulter counter method; settings: NCI-H23, 48 h, read-out: GI; how it was run: as §1
[41] = system: LOX IMVI; experiment: Growth inhibition of human LOXIMVI cells at 10 uM after 48 hrs by coulter counter method; settings: read-out: GI; how it was run: as §1
[42] = system: K562; experiment: Growth inhibition of human K562 cells at 10 uM after 48 hrs by coulter counter method; settings: K562, 48 h, read-out: GI; how it was run: as §1
[43] = system: IGROV-1; experiment: Growth inhibition of human IGROV1 cells at 10 uM after 48 hrs by coulter counter method; settings: IGROV-1, 48 h, read-out: GI; how it was run: as §1
[44] = system: U-251; experiment: Growth inhibition of human U251 cells at 10 uM after 48 hrs by coulter counter method; settings: U-251, 48 h, read-out: GI; how it was run: as §1
[45] = system: PC-3; experiment: Growth inhibition of human PC3 cells at 10 uM after 48 hrs by coulter counter method; settings: PC-3, 48 h, read-out: GI; how it was run: as §1

`O=C1N=C2SC(c3ccccc3)=NN2C1=O` was tested, and the inhibition of growth at 10 µM [1] was < 10%, the inhibition of growth at 10 µM [2] was < 10% and the inhibition of growth at 10 µM [3] was < 10%. For the same compound, the inhibition of growth at 10 µM [4] was < 10%, the inhibition of growth at 10 µM [5] was < 10% and the inhibition of growth at 10 µM [6] was < 10%. For the same compound, the inhibition of growth at 10 µM [7] was < 10%, the inhibition of growth at 10 µM [8] was < 10% and the inhibition of growth at 10 µM [9] was < 10%. The inhibition of growth at 10 µM [10] was 12.6%, the inhibition of growth at 10 µM [11] was < 10% and the inhibition of growth at 10 µM [12] was < 10%. For the same compound, the inhibition of growth at 10 µM [13] was < 10%, the inhibition of growth at 10 µM [14] was < 10% and the inhibition of growth at 10 µM [15] was < 10%. For the same compound, the inhibition of growth at 10 µM [16] was 25.7%, the inhibition of growth at 10 µM [17] was < 10% and the inhibition of growth at 10 µM [18] was < 10%. The inhibition of growth at 10 µM [19] was < 10%, the inhibition of growth at 10 µM [20] was < 10% and the inhibition of growth at 10 µM [21] was < 10%. The inhibition of growth at 10 µM [22] was < 10%, the inhibition of growth at 10 µM [23] was < 10% and the inhibition of growth at 10 µM [24] was < 10%. The inhibition of growth at 10 µM [25] was < 10%, the inhibition of growth at 10 µM [26] was 10.8% and the inhibition of growth at 10 µM [27] was < 10%. The inhibition of growth at 10 µM [28] was 12.4%, the inhibition of growth at 10 µM [29] was < 10% and the inhibition of growth at 10 µM [30] was < 10%. The inhibition of growth at 10 µM [31] was 15.5%, the inhibition of growth at 10 µM [32] was < 10% and the inhibition of growth at 10 µM [33] was < 10%. For the same compound, the inhibition of growth at 10 µM [34] was < 10%, the inhibition of growth at 10 µM [35] was < 10% and the inhibition of growth at 10 µM [36] was < 10%. The inhibition of growth at 10 µM [37] was < 10%, the inhibition of growth at 10 µM [38] was < 10% and the inhibition of growth at 10 µM [39] was < 10%. For the same compound, the inhibition of growth at 10 µM [40] was < 10%, the inhibition of growth at 10 µM [41] was < 10% and the inhibition of growth at 10 µM [42] was < 10%. For the same compound, the inhibition of growth at 10 µM [43] was < 10%, the inhibition of growth at 10 µM [44] was < 10% and the inhibition of growth at 10 µM [45] was 10.7%.
